Results reported in ChEMBL document CHEMBL1142964, “Synthesis and biological evaluation of [18F]bicalutamide, 4-[76Br]bromobicalutamide, and 4-[76Br]bromo-thiobicalutamide as non-steroidal androgens for prostate cancer imaging” (J Med Chem, 2007).

Columns and labels:
[1] = molecular target: T1, Androgen receptor (Rattus norvegicus, UniProt P15207); assay: Binding affinity to rat AR
T1 sequence (P15207 whole entry): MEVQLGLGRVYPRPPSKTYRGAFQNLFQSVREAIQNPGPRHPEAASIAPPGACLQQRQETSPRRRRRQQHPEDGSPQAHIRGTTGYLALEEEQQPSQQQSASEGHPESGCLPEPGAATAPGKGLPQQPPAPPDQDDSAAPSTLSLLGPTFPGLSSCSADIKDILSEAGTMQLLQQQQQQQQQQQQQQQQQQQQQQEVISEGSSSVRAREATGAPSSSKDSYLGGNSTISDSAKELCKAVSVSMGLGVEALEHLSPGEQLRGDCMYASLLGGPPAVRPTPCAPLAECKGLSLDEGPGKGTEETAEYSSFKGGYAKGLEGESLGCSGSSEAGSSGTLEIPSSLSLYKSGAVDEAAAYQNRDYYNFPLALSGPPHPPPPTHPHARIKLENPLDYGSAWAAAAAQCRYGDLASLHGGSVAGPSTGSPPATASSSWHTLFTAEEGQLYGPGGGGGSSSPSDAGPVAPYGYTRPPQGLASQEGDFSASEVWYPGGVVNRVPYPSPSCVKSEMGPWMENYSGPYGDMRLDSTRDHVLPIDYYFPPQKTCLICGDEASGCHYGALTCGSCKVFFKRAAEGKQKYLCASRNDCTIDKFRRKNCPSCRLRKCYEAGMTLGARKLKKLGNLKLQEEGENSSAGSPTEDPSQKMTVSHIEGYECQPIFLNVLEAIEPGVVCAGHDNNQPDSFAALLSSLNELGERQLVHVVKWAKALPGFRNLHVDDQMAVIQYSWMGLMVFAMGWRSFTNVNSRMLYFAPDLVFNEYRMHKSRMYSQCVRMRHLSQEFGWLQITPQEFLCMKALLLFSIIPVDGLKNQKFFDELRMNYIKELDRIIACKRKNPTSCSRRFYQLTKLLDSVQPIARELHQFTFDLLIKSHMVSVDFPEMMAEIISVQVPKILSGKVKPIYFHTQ

[2] = test system: Kidney; assay: Biodistribution in kidney of iv dosed testis-intact Sprague-Dawley rat after 1 hr block; format: ADME, organism-based; details: in vivo
Summary of the method: (§1)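 76Br-tracer in 10% ethanol-saline, given iv by tail vein to mature male Sprague-Dawley rats (250 g) castrated 7 days before. Doses were 4 µCi/animal (1 h) and 7 µCi/animal (18 h). Block group used testes-intact rats, with the AR saturated by endogenous androgen. Five animals per group. Tissues were excised, weighed, saline-washed, blotted and counted. %ID/g was taken against injected-dose standards.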

[3] = Biodistribution in kidney of iv dosed Sprague-Dawley rat after 18 hrs; format: ADME, organism-based; details: read-out: Drug uptake; summary of the method: as §1
[4] = test system: Kidney; assay: Biodistribution in kidney of iv dosed testis-intact Sprague-Dawley rat after 18 hrs block; format: ADME, organism-based; details: in vivo; summary of the method: as §1
[5] = Biodistribution in blood of iv dosed CWR22 tumor bearing mouse with 17alpha-methyltestosterone-induced androgen block after 90 min; format: ADME, organism-based; details: human, read-out: Drug uptake
Summary of the method: (§2)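 Mature male mice (25 g) bearing flank CWR22 prostate tumors received DES (0.2 mg in 0.1 mL sesame oil, sc) 24 and 3 h before the tracer. 76Br-tracer, 6 µCi/animal in 10% ethanol-saline, was given iv by tail vein. Mice were killed at 30 or 90 min. Block set was co-injected with 8 µg 17α-methyltestosterone. Five animals per point. Results are %ID/g.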

[6] = Biodistribution in liver of iv dosed CWR22 tumor bearing mouse after 30 min; format: ADME, organism-based; details: human, read-out: Drug uptake; summary of the method: as §2
[7] = Biodistribution in liver of iv dosed CWR22 tumor bearing mouse after 60 min; format: ADME, organism-based; details: human, read-out: Drug uptake
[8] = Biodistribution in liver of iv dosed CWR22 tumor bearing mouse with 17alpha-methyltestosterone-induced androgen block after 90 min; format: ADME, organism-based; details: human, in vivo, 1.5 h; summary of the method: as §2
[9] = Biodistribution in kidney of iv dosed CWR22 tumor bearing mouse after 30 min; format: ADME, organism-based; details: human, read-out: Drug uptake; summary of the method: as §2
[10] = Biodistribution in kidney of iv dosed CWR22 tumor bearing mouse after 60 min; format: ADME, organism-based; details: human, read-out: Drug uptake
[11] = Biodistribution in kidney of iv dosed CWR22 tumor bearing mouse with 17alpha-methyltestosterone-induced androgen block after 90 min; format: ADME, organism-based; details: human, in vivo, 1.5 h; summary of the method: as §2
[12] = Biodistribution in muscle of iv dosed CWR22 tumor bearing mouse after 30 min; format: ADME, organism-based, Muscle tissue; details: human, read-out: Drug uptake; summary of the method: as §2
[13] = Biodistribution in muscle of iv dosed CWR22 tumor bearing mouse after 60 min; format: ADME, organism-based, Muscle tissue; details: human, read-out: Drug uptake
[14] = Biodistribution in prostate of iv dosed CWR22 tumor bearing mouse with 17alpha-methyltestosterone-induced androgen block after 90 min; format: ADME, organism-based, Prostate gland; details: human, read-out: Drug uptake; summary of the method: as §2
[15] = Biodistribution in muscle of iv dosed CWR22 tumor bearing mouse with 17alpha-methyltestosterone-induced androgen block after 90 min; format: ADME, organism-based; details: human, read-out: Drug uptake; summary of the method: as §2
[16] = Biodistribution in prostate of iv dosed CWR22 tumor bearing mouse after 30 min; format: ADME, organism-based, Prostate gland; details: human, read-out: Drug uptake; summary of the method: as §2
[17] = Biodistribution in prostate of iv dosed CWR22 tumor bearing mouse after 60 min; format: ADME, organism-based, Prostate gland; details: human, read-out: Drug uptake
[18] = Biodistribution in tumor of iv dosed CWR22 tumor bearing mouse after 30 min; format: ADME, organism-based; details: human, read-out: Drug uptake; summary of the method: as §2
[19] = Biodistribution in tumor of iv dosed CWR22 tumor bearing mouse after 60 min; format: ADME, organism-based; details: human, read-out: Drug uptake
[20] = Biodistribution in tumor of iv dosed CWR22 tumor bearing mouse with 17alpha-methyltestosterone-induced androgen block after 90 min; format: ADME, organism-based; details: human, in vivo, 1.5 h; summary of the method: as §2
[21] = Ratio of drug uptake in prostate to muscle in iv dosed Sprague-Dawley rat after 1 hr; format: ADME, organism-based, Prostate gland; details: in vivo
Summary of the method: (§3)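 Castrated male Sprague-Dawley rats were dosed iv (tail vein) with 4 µCi 76Br-tracer in 10% ethanol-saline and killed at 1 h, five per group. Tissues were weighed and counted and %ID/g calculated against dose standards. Ratios are prostate %ID/g over blood or muscle %ID/g.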

[22] = Ratio of drug uptake in prostate to blood in iv dosed Sprague-Dawley rat after 1 hr; format: ADME, organism-based, Prostate gland; summary of the method: as §3
[23] = test system: Blood; assay: Biodistribution in blood of iv dosed testis-intact Sprague-Dawley rat after 1 hr block; format: ADME, organism-based; details: in vivo; summary of the method: as §1
[24] = Biodistribution in blood of iv dosed Sprague-Dawley rat after 1 hr; format: ADME, organism-based; details: read-out: Drug uptake; summary of the method: as §1
[25] = Biodistribution in blood of iv dosed Sprague-Dawley rat after 18 hrs; format: ADME, organism-based; details: read-out: Drug uptake; summary of the method: as §1
[26] = test system: Blood; assay: Biodistribution in blood of iv dosed testis-intact Sprague-Dawley rat after 18 hrs block; format: ADME, organism-based; details: in vivo; summary of the method: as §1
[27] = Biodistribution in liver of iv dosed Sprague-Dawley rat after 1 hr; format: ADME, organism-based; details: read-out: Drug uptake; summary of the method: as §1
[28] = Biodistribution in liver of iv dosed testis-intact Sprague-Dawley rat after 1 hr block; format: ADME, organism-based; details: male, read-out: Drug uptake; summary of the method: as §1
[29] = Biodistribution in liver of iv dosed Sprague-Dawley rat after 18 hrs; format: ADME, organism-based; details: read-out: Drug uptake; summary of the method: as §1
[30] = test system: Liver; assay: Biodistribution in liver of iv dosed testis-intact Sprague-Dawley rat after 18 hrs block; format: ADME, organism-based; details: in vivo; summary of the method: as §1
[31] = Biodistribution in kidney of iv dosed Sprague-Dawley rat after 1 hr; format: ADME, organism-based; details: read-out: Drug uptake; summary of the method: as §1
[32] = Biodistribution in muscle of iv dosed Sprague-Dawley rat after 1 hr; format: ADME, organism-based, Muscle tissue; details: read-out: Drug uptake; summary of the method: as §1
[33] = test system: Muscle tissue; assay: Biodistribution in muscle of iv dosed testis-intact Sprague-Dawley rat after 1 hr block; format: ADME, organism-based; details: in vivo; summary of the method: as §1
[34] = Biodistribution in muscle of iv dosed Sprague-Dawley rat after 18 hrs; format: ADME, organism-based, Muscle tissue; details: read-out: Drug uptake; summary of the method: as §1
[35] = test system: Muscle tissue; assay: Biodistribution in muscle of iv dosed testis-intact Sprague-Dawley rat after 18 hrs block; format: ADME, organism-based; details: in vivo; summary of the method: as §1
[36] = Biodistribution in bone of iv dosed Sprague-Dawley rat after 1 hr; format: ADME, organism-based, Bone element; details: read-out: Drug uptake; summary of the method: as §1
[37] = test system: Bone; assay: Biodistribution in bone of iv dosed testis-intact Sprague-Dawley rat after 1 hr block; format: ADME, organism-based, Bone element; details: in vivo; summary of the method: as §1
[38] = Biodistribution in bone of iv dosed Sprague-Dawley rat after 18 hrs; format: ADME, organism-based, Bone element; details: read-out: Drug uptake; summary of the method: as §1
[39] = test system: Bone; assay: Biodistribution in bone of iv dosed testis-intact Sprague-Dawley rat after 18 hrs block; format: ADME, organism-based, Bone element; details: in vivo; summary of the method: as §1
[40] = Biodistribution in prostate of iv dosed Sprague-Dawley rat after 1 hr; format: ADME, organism-based, Prostate gland; details: read-out: Drug uptake; summary of the method: as §1
[41] = test system: Prostate gland; assay: Biodistribution in prostate of iv dosed testis-intact Sprague-Dawley rat after 1 hr block; format: ADME, organism-based; details: in vivo; summary of the method: as §1
[42] = Biodistribution in prostate of iv dosed Sprague-Dawley rat after 18 hrs; format: ADME, organism-based, Prostate gland; details: read-out: Drug uptake; summary of the method: as §1
[43] = test system: Prostate gland; assay: Biodistribution in prostate of iv dosed testis-intact Sprague-Dawley rat after 18 hrs block; format: ADME, organism-based; details: in vivo; summary of the method: as §1
[44] = Biodistribution in blood of iv dosed CWR22 tumor bearing mouse after 30 min; format: ADME, organism-based; details: human, read-out: Drug uptake; summary of the method: as §2
[45] = Biodistribution in blood of iv dosed CWR22 tumor bearing mouse after 60 min; format: ADME, organism-based; details: human, in vivo, 1 h

CC(O)(CS(=O)(=O)c1ccc(Br)cc1)C(=O)Nc1ccc(C#N)c(C(F)(F)F)c1 (stereo not given)
Kd [1]: 110 nM

CC(O)(CS(=O)(=O)c1ccc([76Br])cc1)C(=O)Nc1ccc(C#N)c(C(F)(F)F)c1 (stereo not given)
Drug uptake [2]: 1 % ID/g
tissue uptake at 18 h [3]: 0.36 %ID/g
Drug uptake [4]: 0.26 % ID/g
tissue uptake at 1.5 h [5]: 3 %ID/g
tissue uptake at 0.5 h [6]: 15 %ID/g
tissue uptake at 1 h [7]: 18 %ID/g
Drug uptake [8]: 14 % ID/g
tissue uptake at 0.5 h [9]: 7.2 %ID/g
tissue uptake at 1 h [10]: 7.8 %ID/g
Drug uptake [11]: 7.6 % ID/g
tissue uptake at 0.5 h [12]: 2.5 %ID/g
tissue uptake at 1 h [13]: 2.9 %ID/g
tissue uptake at 1.5 h [14]: 3.4 %ID/g
tissue uptake at 1.5 h [15]: 2.8 %ID/g
tissue uptake at 0.5 h [16]: 2.2 %ID/g
tissue uptake at 1 h [17]: 2.8 %ID/g
tissue uptake at 0.5 h [18]: 2.5 %ID/g
tissue uptake at 1 h [19]: 3.8 %ID/g
Drug uptake [20]: 4.5 % ID/g
Ratio [21]: 2.9
Kp at 1 h [22]: 1.8
Drug uptake [23]: 0.62 % ID/g
tissue uptake at 1 h [24]: 0.56 %ID/g
tissue uptake at 18 h [25]: 0.34 %ID/g
Drug uptake [26]: 0.29 % ID/g
tissue uptake at 1 h [27]: 2.1 %ID/g
tissue uptake at 1 h [28]: 2.5 %ID/g
tissue uptake at 18 h [29]: 0.56 %ID/g
Drug uptake [30]: 0.36 % ID/g
tissue uptake at 1 h [31]: 1 %ID/g
tissue uptake at 1 h [32]: 0.34 %ID/g
Drug uptake [33]: 0.38 % ID/g
tissue uptake at 18 h [34]: 0.15 %ID/g
Drug uptake [35]: 0.11 % ID/g
tissue uptake at 1 h [36]: 0.28 %ID/g
Drug uptake [37]: 0.31 % ID/g
tissue uptake at 18 h [38]: 0.13 %ID/g
Drug uptake [39]: 0.12 % ID/g
tissue uptake at 1 h [40]: 1 %ID/g
Drug uptake [41]: 0.68 % ID/g
tissue uptake at 18 h [42]: 0.27 %ID/g
Drug uptake [43]: 0.22 % ID/g
tissue uptake at 0.5 h [44]: 2.7 %ID/g
Drug uptake [45]: 3.5 % ID/g
